ChEMBL document CHEMBL4376878, “Potent Thiophene Antagonists of Human Complement C3a Receptor with Anti-Inflammatory Activity” (J Med Chem, 2020)
The source made the active and inactive calls. The calls are words filed in the database; no cut-off is given here.

How the values were obtained:
[1] = Tmax in Wistar rat at 10 mg/kg, po by LC-MS/MS analysis; type: ADME, organism-based; settings: in vivo
Method in brief: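 Male Wistar rats with jugular vein catheter, fasted overnight; dosed p.o. by gavage in olive oil or i.v. via catheter in 50% DMSO. Blood drawn from conscious unrestrained rats 5 min before dosing, then 5, 15, 30 min and 1–8 h after. Volume replaced with heparinized saline. Rats fed after 4 h sample. n = 3 per route.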

[2] = test system: Rattus norvegicus; assay: Antiinflammatory activity in Wistar rat model of BR103-induced paw edema assessed as reduction in Ccl2 gene expression at 10 mg/kg, po administered via gavage pretreated for 2 hrs followed by BR103 challenge and measured after 30 mins by SYBR green dye based RT-PCR analysis; type: functional, organism-based
Method in brief: (§1)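 Rats given 10 mg/kg p.o. in olive oil 2 h before i.pl. BR103 (350 μg/paw). Paws collected 0.5 h after agonist and homogenized in TRIsure for RNA. qPCR run in duplicate, normalized to Hprt, with fold change relative to sham. n = 3–5 male Wistar rats per group.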

[3] = test system: Rattus norvegicus; assay: Antiinflammatory activity in Wistar rat model of BR103-induced paw edema assessed as reduction in Cd244 gene expression at 10 mg/kg, po administered via gavage pretreated for 2 hrs followed by BR103 challenge and measured after 30 mins by SYBR green dye based RT-PCR analysis; type: functional, organism-based; method in brief: as §1

Cc1cc(C(c2ccc(Cl)cc2)c2ccc(Cl)cc2)sc1C(=O)N[C@@H](CCCNC(=N)N)C(=O)O
Tmax [1]: 5 h
Activity [2]: Active
Activity [3]: Active
